This is a sample that favours compounds with a hit; in the whole collection about 2.7% have one here.
PTPN22 act – activators of human LYP (PTPN22) phosphatase. Q9Y2R2. recombinant LYP, DiFMUP fluorescence; 0 = plate median, 100 = signal doubled. activation, % at 2 µM. 96,000 compounds, 0.11% hits. AID 697;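 active means activation at 2 µM above a set limit, the mean plus 5 SD, cut at about 37% in these data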
PTPN22 inh 2 – blocks human PTPN22 phosphatase activity. Q9Y2R2. recombinant LYP catalytic domain, DiFMUP fluorescence. 96,000 compounds, 0.21% hits. inhibition, % at 2 µM. AID 640;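 active means inhibition at 2 µM at or above a set limit, the screen mean plus 3 SD, cut at about 24% in these data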;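 further: 0% = DMSO with enzyme and 100% = enzyme fully blocked by orthovanadate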
PLK1 PBD inh – inhibitors of human Plk1 polo box domain binding; 97,000 compounds, 0.13% hits; AID 693; inhibition, %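 (tested at about 20 µM)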; P53350; Plk1 PBD phosphopeptide binding, fluorescence polarization; in the data active means inhibition above about 34%, passing the limit was not always enough
PLK1 kinase inh – inhibitors of human PLK1 kinase. recombinant PLK1 kinase, TR-FRET peptide phosphorylation. inhibition, % at 10 µM. 97,000 compounds, 0.53% hits. P53350;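 active means inhibition of 50% or more in the single-concentration screen; inactive means inhibition below 50%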;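 further: 0% = DMSO max control and 100% = H-89 dihydrochloride min control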
HIV Rev-RRE inh – inhibitors of HIV-1 Rev-RRE RNA interaction. P05866. Rev peptide-RRE RNA binding, FRET. inhibition, % at 8 µM. 97,000 compounds, 0.79% hits. AID 704;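 active means inhibition above the screen-wide mean plus 3 SD, cut at about 35% in these data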;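 further: 0% = median DMSO wells and 100% = median Neomycin B control wells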
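System: Cy5-labelled duplex RRE RNA binding fluorescein-labelled HIV Rev peptide; Signal: fluorescein-to-Cy5 FRET, 480 nm excitation; Also added: labelled Rev peptide; Compound: one concentration, 8 µM nominal; Buffer or medium: HEPES pH 7.5 salt buffer with EDTA; Read-out: % inhibition of FRET ratio versus controls; Schedule: 5 min preincubation and 15 min binding, 25 °C.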
DAT uptake mod – human DAT dopamine uptake with cocaine, either direction; B-score at 10 µM; LLC-PK1 hDAT cells, [14C]-dopamine uptake with cocaine IC80; actives deviate in either direction; 110,000 compounds, 1.3% hits;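 active means Z score or B-score, a plate-position-corrected score, falls beyond the plate's 99.7% confidence bounds, in either direction; inactive means both scores lie inside the 99.7% bounds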;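 further: scored against the spread of the other compound wells on the same plate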
Target sequence (Q01959 whole entry, looked up): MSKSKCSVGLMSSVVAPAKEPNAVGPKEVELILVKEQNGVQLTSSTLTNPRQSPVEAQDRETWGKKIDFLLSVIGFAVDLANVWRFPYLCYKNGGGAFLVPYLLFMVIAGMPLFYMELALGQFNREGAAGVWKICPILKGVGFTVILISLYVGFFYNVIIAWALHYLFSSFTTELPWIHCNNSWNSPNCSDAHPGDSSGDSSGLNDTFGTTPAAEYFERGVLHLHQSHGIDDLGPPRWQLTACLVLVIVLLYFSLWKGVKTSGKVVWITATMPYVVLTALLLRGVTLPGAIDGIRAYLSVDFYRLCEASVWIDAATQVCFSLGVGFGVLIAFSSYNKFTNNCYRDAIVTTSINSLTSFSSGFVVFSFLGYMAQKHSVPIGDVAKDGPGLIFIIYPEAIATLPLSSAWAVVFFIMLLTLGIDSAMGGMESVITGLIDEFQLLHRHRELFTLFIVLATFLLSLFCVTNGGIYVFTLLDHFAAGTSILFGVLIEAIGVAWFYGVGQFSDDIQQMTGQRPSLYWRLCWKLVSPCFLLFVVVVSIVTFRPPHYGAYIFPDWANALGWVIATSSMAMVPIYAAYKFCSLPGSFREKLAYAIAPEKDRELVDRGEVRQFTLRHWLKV
* hit, by the source's call; x = not tested or not shown; [ ] = another dose, or the depositor's remark.

SMILES | PTPN22 act | PTPN22 inh 2 | PLK1 PBD inh | PLK1 kinase inh | HIV Rev-RRE inh | DAT uptake mod
C#CCNC(=O)C1=C[C@H](C)C[C@H](OCc2ccc(CO)cc2)O1 | x | x | x | x | x | -0.627
Cn1c(/C=N/c2nc3ccccc3[nH]2)nc2ccccc21 | 1.7 | 1.0 | 17.4 | -4.2 | 8.8 | -2.45*
Cc1cc(C)c2c3c(cn2n1)c(=O)n(C)c(=O)n3C | -14.9 | 15.3 | 8.7 | -9.1 | 7.1 | -1.08
CCOC(=O)C1=C(O)/C(=C/c2ccc(C)o2)SC1=NC(=O)c1ccccc1C | -9.4 | 9.0 | -13.2 | -5.7 | 68.5* | x
CCc1cccc2c(C=C(C#N)C#N)cn(CC(=O)N3CCCCCC3)c12 | 9.9 | -7.0 | 2.4 | -4.5 | -1.4 | 0.59
CC1CCCCN1C(=O)c1ccc(C(=O)N2CCCCC2C)cc1 (stereo not given) | 7.2 | -10.6 | -19.7 | 13.2 | -6.6 | 0.169
CC1Cc2nc(SCC(=O)Nc3ccc4c(c3)OCO4)n(-c3ccc(F)cc3)c(=O)c2S1 (stereo not given) | x | x | x | x | x | 0.526
CCn1nnc(NC(=O)c2cccc(-c3cc4ccccc4oc3=O)c2)n1 | -4.5 | 1.5 | 7.7 | -12.8 | 10.2 | 0.544
Cn1nc(C(=O)N2CCc3ccccc3C2)c2ccccc2c1=O | 10.2 | -10.6 | -8.2 | -6.8 | 10.3 | 0.781*
Cn1c2c(c(=O)n(C)c1=O)C(CC(=O)Nc1ccccc1)C(=O)N2 (stereo not given) | 5.1 | -8.5 | -12.5 | -10.9 | 7.1 | -7.95*
N#C/C(=C(/O)COC(=O)Cc1c[nH]c2ccccc12)c1nc2ccccc2[nH]1 | -4.6 | 2.7 | -0.4 | -4.2 | 22.8 | -0.153
COc1ccc(Nc2nnc(SCc3cc([N+](=O)[O-])cc4c3OCOC4)s2)cc1 | 7.8 | -5.8 | 0.2 | -12.2 | 2.5 | 0.759
COc1cc(C(=O)N2CCC(O)(c3ccccc3)CC2)cc(OC)c1OC | -3.7 | 1.3 | -8.1 | -10.7 | 7.8 | -0.323
O=C(COc1ccc2ccccc2c1)Nc1cccc2cccnc12 | -0.6 | 0.5 | 9.0 | -8.1 | 13.5 | -7.56*
CCCCCCNC(=O)N[C@@H](C(=O)NCCC[C@H]1CN2C(=NC[C@@H]2Cc2ccccc2)N1CCc1cccc(OC)c1)C(C)C | x | x | x | x | x | -2.99*
C=CCN(C/C(=N\O)c1sc(C(=O)OCC)nc1C)c1cccc(Br)c1 | x | x | x | x | x | -1.03
CCCCC(CC)Cn1c2nc3ccccc3nc2c2c(=N)oc(C)nc21 (stereo not given) | -25.3 | 21.0 | -14.4 | -11.0 | 36.6* | x
COc1ccc(-c2csc(NC(C)c3nc4cc(Cl)c(Cl)cc4n3CCCO)n2)cc1 (stereo not given) | x | x | x | x | x | 0.382
O=C(c1cc2ccccc2o1)N1CCN=C1SCc1cccnc1 | -1.7 | 2.3 | -13.7 | -10.1 | 1.7 | -0.259
Cc1csc(NC(=O)c2sc3nc(-c4cccs4)ccc3c2N)n1 | -4.9 | 6.8 | -43.3 | -16.1 | 101.6*[fluorescence artefact?] | -0.511
Cc1ccc2nc(N/N=C/c3ccccc3C#N)nc(-c3ccccc3)c2c1 | -4.9 | 6.8 | 0.5 | -5.6 | 7.5 | 3.06*
Cc1cccc(OCC(=O)Nc2ccc(N3CCN(S(C)(=O)=O)CC3)cc2)c1C | -0.6 | -0.5 | 2.3 | -7.3 | 0.9 | 0.268
O=C(Cn1nc(Cc2cccnc2)c2ccccc2c1=O)N1CCN(C(=O)c2ccco2)CC1 | x | x | -8.6 | 61.5* | 5.0 | 0.00144
CCn1c(COc2ccccc2OC)nnc1SCC#N | 2.3 | -5.0 | 10.2 | -2.8 | 2.3 | -0.412
CC(=O)Nc1ccc(C(=O)OCC(=O)N(Cc2ccccc2)C(C)(C)C)cc1 | 4.4 | -4.5 | 6.7 | -9.7 | 5.9 | 0.153
COC(=O)C1CSc2[nH]c(=O)sc2C1c1ccccc1 (stereo not given) | 6.1 | -5.5 | -25.6 | -16.7 | 78.5* | 0.0088
c1nc(N2CCOCC2)c2[nH]cnc2n1 | -3.9 | 2.3 | 0.6 | 63.0* | 10.1 | 0.128
O=C(Nc1ccc(N2CCCCC2)c(Cl)c1)c1ccc2c(c1)OCCO2 | -34.3 | 35.7* | 18.2 | -35.8 | 17.0 | 0.686
CCN1CC(CCN2CCOCC2)C(c2ccccc2)(c2ccccc2)C1=O (stereo not given) | x | x | x | x | x | -0.0547
CC(C)OC(=O)CSc1nnc(SCc2cccc3ccccc23)s1 | -4.9 | 7.2 | 9.5 | -17.6 | 22.6 | -0.255

Screening data (PubChem)
